# The source made the active and inactive calls. No cut-off for these calls is given here.
# How the values were obtained:
# [1] = molecular target: Transient receptor potential cation channel subfamily A member 1 (Homo sapiens) (UniProt O75762); assay: Inhibition of human TRPA1 expressed in HEK293 cells assessed as inhibition of AITC-induced current at 10 uM by whole cell patch-clamp method; format: cell-based
# Procedure, shortened: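 TRP channels overexpressed in HEK293 cells (hTRPA1, rTRPV1, rTRPV4, mouse TRPC6, hTRPC7, hTRPM8). Whole-cell patch clamp with Ca2+-free solutions to avoid desensitization. Channels fully activated with high concentrations of their agonists (AITC for TRPA1, capsaicin for TRPV1, GSK1016790A for TRPV4), then 10 μM test compound perfused with agonist. Result expressed as percentage of peak current blocked; mean ± SD.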
# ORAI1/STIM1 = ORAI1/STIM1 (Homo sapiens, UniProt Q96D31+Q13586); assay: Inhibition of STIM/Orai1 (unknown origin) expressed in HEK293 cells assessed as reduction in thapsigargin-induced Ca2+ influx at 10 uM in presence of Ca2+ by whole cell patch clamp method; format: cell-based; settings: hek293, 10 µM
# Chain of ORAI1/STIM1 (Q96D31 whole entry): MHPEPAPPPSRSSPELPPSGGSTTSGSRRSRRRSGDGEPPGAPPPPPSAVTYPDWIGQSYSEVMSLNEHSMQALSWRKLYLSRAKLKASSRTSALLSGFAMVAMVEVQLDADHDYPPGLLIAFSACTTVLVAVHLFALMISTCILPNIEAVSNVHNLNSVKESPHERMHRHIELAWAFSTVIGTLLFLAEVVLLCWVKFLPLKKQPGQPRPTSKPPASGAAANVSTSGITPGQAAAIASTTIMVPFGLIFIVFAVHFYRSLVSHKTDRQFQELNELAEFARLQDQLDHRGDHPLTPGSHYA
# Chain of ORAI1/STIM1 (Q13586 whole entry): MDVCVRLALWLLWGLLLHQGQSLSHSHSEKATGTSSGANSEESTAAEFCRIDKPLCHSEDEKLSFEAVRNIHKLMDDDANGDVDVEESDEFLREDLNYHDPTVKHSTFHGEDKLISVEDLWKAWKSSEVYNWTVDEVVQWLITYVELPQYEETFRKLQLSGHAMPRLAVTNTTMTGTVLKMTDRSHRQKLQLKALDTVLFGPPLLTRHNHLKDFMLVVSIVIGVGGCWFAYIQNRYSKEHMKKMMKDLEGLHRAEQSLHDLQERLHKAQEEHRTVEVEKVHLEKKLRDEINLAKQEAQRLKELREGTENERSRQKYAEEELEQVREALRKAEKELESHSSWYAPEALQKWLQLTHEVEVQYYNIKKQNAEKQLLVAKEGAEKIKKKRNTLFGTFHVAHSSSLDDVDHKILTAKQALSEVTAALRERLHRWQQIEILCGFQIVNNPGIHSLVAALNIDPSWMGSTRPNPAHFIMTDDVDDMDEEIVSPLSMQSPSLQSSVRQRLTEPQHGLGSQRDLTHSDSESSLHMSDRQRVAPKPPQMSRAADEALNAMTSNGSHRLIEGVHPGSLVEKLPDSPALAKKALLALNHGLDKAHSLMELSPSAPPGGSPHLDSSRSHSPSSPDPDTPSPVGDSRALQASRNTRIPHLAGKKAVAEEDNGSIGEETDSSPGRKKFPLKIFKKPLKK
# [2] = Metabolic stability in human liver microsomes assessed as half life at […] measured up to 240 mins in presence of NADPH regeneration system by LC-MS analysis; format: ADME, Microsome
# [3] = Toxicity in NSG/ICR mouse assessed as body weight loss at 200 mg/kg, ip administered once daily for 5 days; format: organism-based; settings: in vivo, 120 h, dose 200 mg/kg/day, time 5 day
# Procedure, shortened: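 Mice (n = 5 per group) dosed at 200 mg/kg by intraperitoneal injection once daily for 5 consecutive days. Survival monitored. Body weight expressed as mean percent change ± SD relative to weight at the start of treatment (day 0), with 15% weight loss as the reference line.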
# Chain of Transient receptor potential cation channel subfamily A member 1 (Homo sapiens) (O75762 whole entry, the tested form may be a part): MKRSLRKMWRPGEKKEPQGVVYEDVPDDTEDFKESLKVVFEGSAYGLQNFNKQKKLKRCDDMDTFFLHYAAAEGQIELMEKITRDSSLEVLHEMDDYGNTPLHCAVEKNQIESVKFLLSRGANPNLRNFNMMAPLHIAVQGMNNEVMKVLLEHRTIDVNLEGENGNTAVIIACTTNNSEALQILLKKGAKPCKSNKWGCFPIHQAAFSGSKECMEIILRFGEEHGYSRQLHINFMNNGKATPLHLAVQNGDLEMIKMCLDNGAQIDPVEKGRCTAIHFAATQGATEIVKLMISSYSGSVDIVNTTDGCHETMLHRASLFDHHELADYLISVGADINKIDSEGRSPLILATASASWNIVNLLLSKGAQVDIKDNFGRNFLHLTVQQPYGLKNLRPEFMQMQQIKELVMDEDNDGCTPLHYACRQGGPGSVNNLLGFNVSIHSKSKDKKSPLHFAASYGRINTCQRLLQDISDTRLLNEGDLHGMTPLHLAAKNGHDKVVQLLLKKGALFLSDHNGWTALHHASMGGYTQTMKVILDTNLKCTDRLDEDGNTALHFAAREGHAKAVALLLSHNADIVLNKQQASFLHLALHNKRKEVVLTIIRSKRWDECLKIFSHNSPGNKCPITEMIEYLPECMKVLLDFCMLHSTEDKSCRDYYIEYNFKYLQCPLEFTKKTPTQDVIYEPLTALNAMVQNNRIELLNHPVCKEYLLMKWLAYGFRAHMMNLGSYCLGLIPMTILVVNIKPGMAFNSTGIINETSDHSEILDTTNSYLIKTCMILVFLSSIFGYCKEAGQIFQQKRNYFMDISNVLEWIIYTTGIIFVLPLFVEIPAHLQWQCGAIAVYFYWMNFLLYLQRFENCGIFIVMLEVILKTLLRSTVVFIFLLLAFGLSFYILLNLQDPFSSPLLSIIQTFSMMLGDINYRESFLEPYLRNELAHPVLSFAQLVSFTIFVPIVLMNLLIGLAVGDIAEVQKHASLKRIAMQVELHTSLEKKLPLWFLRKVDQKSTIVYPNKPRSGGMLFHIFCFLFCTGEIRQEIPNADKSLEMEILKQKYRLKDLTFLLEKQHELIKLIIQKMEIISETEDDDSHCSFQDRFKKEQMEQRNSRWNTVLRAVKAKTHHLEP
structure (smiles),measurement,setting,value
CCNC(=O)c1cnn(-c2ccc(-n3ccc(Cl)c(Cl)c3=O)cc2)c1C(F)(F)F,inhibition,[1],inactive
same,inhibition (INH),ORAI1/STIM1,Active
same,half-life,[2],> 4 h
same,Activity,[3],Non-Toxic
